The values below come from ChEMBL document CHEMBL1156246 (J Med Chem, 2009).

SMILES strings stand for the structures. Activity calls are given as the source filed them. The calls are words filed in the database; no cut-off is given here. A value given as a limit tells only on which side of the number the result lay.

For data set [1], the system named is Mus musculus. Briefly: Anticonvulsant activity in ip dosed albino mouse assessed as protection against subcutaneous metrazole-induced seizures. It counts as functional, organism-based. The procedure, abridged: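 Male albino Carworth Farms No. 1 mice, dosed intraperitoneally; subcutaneous metrazol seizure model run by previously reported methods under the NIH Anticonvulsant Screening Program; protection against seizures scored.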

The test system of data set [2] is Rattus norvegicus. Briefly: Anticonvulsant activity against maximal electroshock-induced seizures in po dosed Sprague-Dawley rat assessed as time of peak effect. It counts as functional. (The maximal electroshock test induces tonic seizures with an electrical stimulus.)
Data set [3] has as its system Rattus norvegicus. Briefly: Toxicity in Sprague-Dawley rat assessed as occurrence of ataxia at 300 mg/kg, po. Format: organism-based. Also noted: dose 300 mg/kg, route oral. The conditions noted are these: in vivo.
Data set [4] has as its system Mus musculus. Briefly: Anticonvulsant activity against maximal electroshock-induced seizures in ip dosed albino mouse assessed as time of peak effect. Format: functional.
In data set [5] the test system is Rattus norvegicus. As to the kind of experiment: Anticonvulsant activity in po dosed Sprague-Dawley rat assessed as protection against maximal electroshock-induced seizures. Format: functional. The procedure, abridged:
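Male rodents screened through the NIH Anticonvulsant Screening Program: albino Carworth Farms No. 1 mice given compound ip, albino Sprague-Dawley rats given compound po. Maximal electroshock test: tonic hindlimb seizures were induced by corneal electrical stimulation. ED50 is given in mg/kg.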

For data set [6], the system named is Rattus norvegicus. Briefly: Anticonvulsant activity in po dosed Sprague-Dawley rat assessed as protection against subcutaneous metrazole-induced seizures. Format: functional, organism-based. The procedure, abridged: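 Male albino Sprague-Dawley rats, oral dosing; subcutaneous metrazol seizure test by previously reported methods within the NIH Anticonvulsant Screening Program.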

Data set [7] concerns Mus musculus. Briefly: Neurotoxicity in ip dosed albino mouse assessed as time of peak effect by rotarod test. The conditions noted are these: in vivo. Format: toxicity, organism-based. In general terms: The rotarod test checks motor coordination on a turning rod.

Turning to `O=C1NC(=O)C(c2ccccc2)(c2ccccc2)N1` [PHENYTOIN], the outcome in the data set with Mus musculus [1] and in the data set with Rattus norvegicus [6] was inactive. Further, the Time in the data set with Rattus norvegicus [2] was found to be 4 h; in the data set on Mus musculus [4], 2 h; in the data set on Mus musculus [7] it was 2 h. Moreover, the Activity result with Rattus norvegicus [3] was “Non-toxic”. In addition, in the data set on Rattus norvegicus [5], the median effective dose (ED50) (as a rule, the dose at which the effect has come halfway, by size or by number of responders) was over 30 mg/kg.
